# Compounds with a hit are over-represented: about 5.9% of the library has one in this group of screens.
# T cruzi growth-1: inhibitors of T. cruzi proliferation; T. cruzi beta-gal in NIH3T3, GalScreen luminescence, 90 h; inhibition, % at 8.34 µM; 77,000 compounds, 5.9% hits; AID 624255;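 active means mean inhibition above about 93%, with at least 55% of replicates each passing it, limit read from the data, passing the limit was not always enough; inconclusive means only one of those two conditions holds; inactive means neither condition holds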
# IDH1 mut inh: IDH1 R132H (human) inhibition | O75874 | inhibition, % at 10 µM | 70,000 compounds, 0.18% hits | IDH1 R132H reductase, diaphorase/resazurin fluorescence, 60 min; in the data active means inhibition above about 34%; inconclusive means no clear call, values can overlap the other calls; inactive means below about 11%
# Target sequence (O75874 whole entry R132H): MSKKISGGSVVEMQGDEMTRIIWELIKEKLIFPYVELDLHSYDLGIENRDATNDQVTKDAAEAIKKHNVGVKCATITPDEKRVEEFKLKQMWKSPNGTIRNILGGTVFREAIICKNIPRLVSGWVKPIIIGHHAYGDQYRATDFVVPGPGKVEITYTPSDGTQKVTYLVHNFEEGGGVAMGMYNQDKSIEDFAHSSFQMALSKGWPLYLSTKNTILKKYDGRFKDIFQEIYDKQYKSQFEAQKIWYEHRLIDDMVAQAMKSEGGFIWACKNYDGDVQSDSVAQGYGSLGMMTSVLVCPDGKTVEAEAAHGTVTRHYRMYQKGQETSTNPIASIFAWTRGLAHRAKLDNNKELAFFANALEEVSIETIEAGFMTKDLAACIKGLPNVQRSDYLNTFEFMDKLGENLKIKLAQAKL
# KDM4C inh: KDM4C (human) demethylase inhibition. Q9H3R0. GST-KDM4C 2-372, H3K9me3 peptide, LANCE TR-FRET. inhibition, % at 12.5 µM. 96,000 compounds, 0.15% hits. AID 720574;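 active means mean replicate inhibition above about 25%, with at least 55% of replicates also reaching it, limit read from the data, passing the limit was not always enough; inconclusive means only one of those two conditions met; inactive means neither condition met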
#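 Test system: N-terminal GST-fused human GASC-1 (KDM4C) fragment, residues 2-372; quantity: GASC-1 enzyme at 10 nM final in reaction; dosing: single dose; schedule: 30 min demethylation and 1 h detection at room temperature; signal: LANCE TR-FRET, excitation 340 nm, emissions 618 and 671 nm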
# Pf Dd2 inh: P. falciparum Dd2 growth inhibition; SYBR Green, 72 h; stronger effect = lower value; activity change, % at 10 µM; 94,000 compounds, 2.3% hits; AID 1159554; in the data active means activity change below about -80%; inconclusive means no clear call, values can overlap the other calls
# T cruzi growth-2: Trypanosoma cruzi proliferation inhibition. shares compounds with T cruzi growth-1. T. cruzi beta-gal in NIH3T3, GalScreen luminescence, 90 h. inhibition, % at 8.35 µM. 5,600 compounds, 72% hits. AID 651739;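 active means mean replicate inhibition above about 95% and at least 55% of replicates individually reaching it, limit read from the data; inconclusive means only one of the two criteria is met; inactive means neither criterion is met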
# T cruzi growth-3: inhibitors of T. cruzi proliferation | T. cruzi beta-gal in NIH3T3, GalScreen luminescence, 90 h | shares compounds with T cruzi growth-1 | inhibition, % at 2.09 µM | 5,600 compounds, 21% hits;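 active means mean inhibition above about 95%, with at least 55% of replicates also reaching it, limit read from the data; inconclusive means meets just one of the two conditions; inactive means meets neither condition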
# 3T3 cytotox: NIH/3T3 (mouse) viability loss; 5,600 compounds, 14% hits; shares compounds with T cruzi growth-1; cytotoxicity (signal decrease), % at 8.35 µM; NIH/3T3 viability, CellTiter-Glo ATP luminescence, 90 h;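 active means mean signal decrease across replicates above about 35% based on untreated-well scatter, with enough replicates individually passing, limit read from the data; inconclusive means no rule stated though some were filed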
# NIH3T3 tox 2: NIH/3T3 (mouse) viability loss; shares compounds with T cruzi growth-1; NIH/3T3 viability, CellTiter-Glo ATP luminescence, 90 h; inhibition, % at 24.9 µM; 5,600 compounds, 56% hits; AID 651744;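 active means mean loss of cell viability signal at or above a set limit, and enough replicates individually reaching it; inconclusive means meets only the mean limit or only the replicate share; inactive means meets neither condition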
# Numbers stand for hits; - = inactive; ? = inconclusive; . = no result given.
SMILES,T cruzi growth-1,IDH1 mut inh,KDM4C inh,Pf Dd2 inh,T cruzi growth-2,T cruzi growth-3,3T3 cytotox,NIH3T3 tox 2
COc1cccc(C#Cc2ccc3c(c2)O[C@@H](CN(C)S(=O)(=O)c2ccccc2F)[C@@H](C)CN([C@@H](C)CO)S3(=O)=O)c1,?,-,-,-,102,-,-,-
CC(C)CC#Cc1ccc2c(c1)O[C@@H](CN(C)CC1CCOCC1)[C@H](C)CN([C@@H](C)CO)S2(=O)=O,-,-,-,-,.,.,.,.
CCCNC(=O)N(C)C[C@H]1Oc2cc(-c3cccnc3)ccc2S(=O)(=O)N([C@@H](C)CO)C[C@@H]1C,?,-,-,-,?,-,-,-
COCC(=O)N1CCCCN2[C@H](C1)[C@@H](c1ccc(C#Cc3ccccc3)cc1)[C@@H]2CO,-,.,-,-,.,.,.,.
C[C@@H]1CCCCO[C@H](CN(C)S(=O)(=O)c2cccs2)[C@H](C)CN([C@@H](C)CO)C(=O)c2cc(NS(=O)(=O)c3ccc(Cl)cc3)ccc2O1,95.1,-,-,-,102.2,-,-,-
Cc1nnc(SCC(=O)Nc2cccc(F)c2)s1,.,-,.,.,.,.,.,.
C[C@@H]1CN([C@@H](C)CO)C(=O)c2cc(C#Cc3ccccc3F)cnc2O[C@@H]1CN(C)S(=O)(=O)c1ccccc1,114,-,-,-,99,-,-,50
COc1ccccc1-c1ccc([C@H]2[C@@H](CO)N(C(=O)C3CCC3)[C@H]2C#N)cc1,99,-,-,-,-,-,-,-
OCCCn1c(-c2ccc(Cl)cc2)cn2c3ccccc3nc12,.,-,.,.,.,.,.,.
Cc1nc(SCC(=O)c2cc3ccccc3oc2=O)c(C(N)=O)c(C)c1C,.,-,.,.,.,.,.,.
C[C@@H]1CN([C@H](C)CO)C(=O)c2c(c3ccccc3n2C)-c2ccccc2CO[C@@H]1CN(C)Cc1ccc(Oc2ccccc2)cc1,.,.,-,-,.,.,.,.
CC(=O)Nc1nonc1-c1nc2ccccc2n1Cc1cccc2ccccc12,.,-,.,.,.,.,.,.
COc1ccc(C#Cc2ccc([C@@H]3[C@H](CO)N4CCCCN(C(=O)c5ccncc5)C[C@@H]34)cc2)cc1,105,.,-,-,-,-,-,104
N#C[C@@H]1[C@@H](c2ccc(C#CC3CCCC3)cc2)[C@H](CO)N1C(=O)Cc1ccccn1,.,.,-,-,.,.,.,.
COc1ccc(S(=O)(=O)N2C[C@@H](O)COC[C@@H]3O[C@H](CC(=O)NCc4ccc(Cl)c(Cl)c4)CC[C@H]32)cc1,143,.,-,-,110,-,?,33
C[C@H](CO)N1C[C@H](C)[C@H](CN(C)S(=O)(=O)c2ccc(Cl)cc2)OCCCC[C@H](C)Oc2ccc(NC(=O)C3CCCCC3)cc2C1=O,106,-,-,-,111,-,-,51
COc1ccccc1-c1ccc2c(c1)O[C@@H](CN(C)CC1CCCC1)[C@H](C)CN([C@@H](C)CO)S2(=O)=O,126,-,-,-,101,100,42,103
O=C(NCCNc1ccc(C(F)(F)F)cc1[N+](=O)[O-])c1cccc(Br)c1,.,-,.,.,.,.,.,.
N#C[C@@H]1[C@H](c2ccc(C#CC3CCCCC3)cc2)[C@H](CO)N1S(=O)(=O)c1ccccc1,-,.,-,-,.,.,.,.
CS(=O)(=O)N(CC(=O)Nc1ccc2c(c1)OCCO2)c1cc(Cl)c(Cl)cc1Cl,.,-,.,.,.,.,.,.
O=C(CSc1nnc(-c2ccc(Cl)cc2)o1)c1cccc([N+](=O)[O-])c1,.,-,.,.,.,.,.,.
COCC(=O)N1CCCCN2[C@H](CO)[C@H](c3ccc(C#Cc4ccccc4)cc3)[C@@H]2C1,?,.,-,-,98.8,-,44.2,69.0
Cc1ccc(-c2ccc3c(c2)O[C@H](CN(C)C(=O)NC(C)C)[C@H](C)CN([C@H](C)CO)S3(=O)=O)cc1,-,-,-,-,.,.,.,.
O=C(C[C@H]1CC[C@@H]2[C@H](COC[C@H](O)CN2CCC(F)(F)F)O1)N1CCC(Cc2ccccc2)CC1,-,.,-,-,.,.,.,.
Cc1ccc(-c2ccc([C@H]3[C@@H](CO)N4CCCCN(C(=O)c5ccc(F)cc5)C[C@@H]34)cc2)cc1,113.3,.,-,-,108.5,-,-,104.8
SMILES,T cruzi growth-1,IDH1 mut inh,KDM4C inh,Pf Dd2 inh,T cruzi growth-2,T cruzi growth-3,3T3 cytotox,NIH3T3 tox 2
C[C@@H]1CCCCO[C@@H](CN(C)C(=O)Nc2ccc(F)cc2)[C@H](C)CN([C@H](C)CO)C(=O)c2cc(NC(=O)c3ccccc3)ccc2O1,-,.,-,-,.,.,.,.
C[C@@H]1CCCCO[C@@H](CN(C)S(=O)(=O)c2ccccc2)[C@H](C)CN([C@@H](C)CO)C(=O)c2cc(NC(=O)Nc3ccc(C(F)(F)F)cc3)ccc2O1,109,.,-,-,104,115,-,-
O=C(c1ccc(F)cc1)N1CCCCN2[C@@H](CO)[C@@H](c3ccc(/C=C/c4ccccc4)cc3)[C@@H]2C1,112,.,-,-,98,-,88,104
C[C@@H]1CCCCO[C@@H](CN(C)CC2CCCCC2)[C@H](C)CN([C@H](C)CO)C(=O)c2cc(NC(=O)Nc3ccc(C(F)(F)F)cc3)ccc2O1,?,-,-,-80.9,106.2,116.4,118.2,104.6
CCn1c(NCCCO)nc2ccccc21,.,-,.,.,.,.,.,.
CN1C(=O)c2cc(NC(=O)c3ccc(F)c(F)c3)ccc2OC[C@@H]2O[C@@H](CC(=O)N[C@@H]3CCN(Cc4ccccc4)C3)CC[C@@H]21,112,.,-,.,102,-,-,39
COc1cccc(NC(=O)N(C)C[C@H]2Oc3ncc(C#Cc4ccc(F)cc4)cc3C(=O)N([C@H](C)CO)C[C@@H]2C)c1,-,-,-,-,.,.,.,.
COc1cccc(C2CC(C(F)(F)F)n3ncc(C(=O)NCc4cccnc4)c3N2)c1 (stereo not given),.,-,.,.,.,.,.,.
CCN(C[C@@H]1[C@@H](c2ccccc2)[C@@H](CO)N1C(=O)C1CC1)C(=O)NC1CCCC1,-,.,-,-,.,.,.,.
COc1cc2c(cc1NC(=O)CSc1nnc(-c3cnccn3)n1-c1ccccc1)oc1ccccc12,.,-,.,.,.,.,.,.
CCCC#Cc1ccc([C@@H]2[C@@H](CO)N3CCCCN(S(=O)(=O)CC)C[C@@H]23)cc1,102,.,-,-,-,-,-,35
C[C@@H]1CN([C@@H](C)CO)S(=O)(=O)c2ccc(-c3ccccc3)cc2O[C@H]1CN(C)S(=O)(=O)c1ccccc1F,124,-,-,-84,99,105,56,66
O=C(CN1CCOCC1)N1CCCCN2[C@H](CO)[C@H](c3ccc(-c4ccccc4)cc3)[C@H]2C1,-,.,-,-,.,.,.,.
C[C@@H]1CCCCO[C@@H](CN(C)S(=O)(=O)c2ccccc2)[C@@H](C)CN([C@H](C)CO)C(=O)c2cc(NC(=O)Nc3ccccc3)ccc2O1,-,-,-,-,.,.,.,.
CCc1cnc(N2[C@@H](C#N)[C@H](c3ccccc3)[C@@H]2CO)s1,-,.,-,-,.,.,.,.
C[C@H](NC(=O)C[C@H]1C=C[C@H](NC(=O)C2CCOCC2)[C@H](CO)O1)c1ccccc1,98,-,-,-,-,-,-,-

# Bioassay records as filed in PubChem BioAssay.
